Screens (PubChem BioAssay)
An excerpt weighted towards active compounds, which were near 29% of everything screened.
CYP2C9 act = activators of human CYP2C9; P11712; recombinant CYP2C9, luciferin-H conversion, luminescence; active compounds read high; factor 1 = untreated enzyme, 0 = blocked; activation factor at 5 µM; 96,000 tested, 1.4% active;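 active = activation factor of 2 or more for CYP2C9 at a 5 µM dose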
CYP2C19 inhib = inhibitors of human CYP2C19; P33261; CYP2C19 Supersomes, luciferin-H EGE luminescence, 30 min; 96,000 tested, 21% active; AID 778; inhibition, % at 5 µM;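 active = CYP2C19 inhibition above a set limit at 5 µM in the primary screen, cut at about 50% in these data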
Target sequence (P33261 whole entry, looked up): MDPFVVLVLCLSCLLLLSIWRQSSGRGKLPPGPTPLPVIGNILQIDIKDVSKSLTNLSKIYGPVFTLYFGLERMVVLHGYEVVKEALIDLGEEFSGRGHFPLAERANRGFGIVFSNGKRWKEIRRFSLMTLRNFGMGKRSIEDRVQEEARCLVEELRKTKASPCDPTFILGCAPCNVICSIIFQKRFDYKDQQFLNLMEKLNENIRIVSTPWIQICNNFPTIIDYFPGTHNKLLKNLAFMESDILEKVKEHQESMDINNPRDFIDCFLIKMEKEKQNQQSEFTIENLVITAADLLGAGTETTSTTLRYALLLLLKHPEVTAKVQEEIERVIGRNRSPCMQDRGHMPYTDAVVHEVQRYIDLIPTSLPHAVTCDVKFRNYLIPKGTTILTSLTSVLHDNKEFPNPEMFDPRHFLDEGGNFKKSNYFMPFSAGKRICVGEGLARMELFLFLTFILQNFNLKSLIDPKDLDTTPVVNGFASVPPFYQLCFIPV
E coli WT exp = blocks growth of wild type E. coli BW25113; OD600 absorbance; growth inhibition, % at 100 µM; 98,000 tested, 0.15% active; AID 710;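 active = growth inhibition above about 50% at one test dose, limit read from the data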;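 also: growth measured after 20 h incubation at 37 °C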
CYP2C9 inhib = inhibitors of human CYP2C9; inhibition, % at 5 µM; P11712; CYP2C9 Supersomes, luciferin-H conversion, luminescence; 96,000 tested, 20% active; AID 777;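 active = blocking of liver enzyme CYP2C9 beyond about 50% at 5 µM, limit read from the data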
CYP2C19 act = cytochrome P450 2C19 (human) activation; activation factor at 5 µM; P33261; recombinant CYP2C19, luciferin-H EGE luminescence; active compounds read high; 0 = fully inhibited enzyme, 1 = untreated enzyme; 96,000 tested, under 10 active;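 active = activation factor of at least 2 at 5 µM in the primary screen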
Ecoli tolC = blocks growth of E. coli BW25113 tolC mutant | growth inhibition, % at 10 µM (by protocol) | AID 573 | 65,000 tested, 2.2% active | OD615;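 active = growth inhibition at or above a cutoff equal to the mean over every tested compound plus 3 SD, cut at about 60% in these data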;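 also: growth measured after 20 h incubation at 37 °C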
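Test system: tolC-deleted E. coli BW25113 | Medium: LB with kanamycin 50 µg/mL | Compound dosing: Single concentration, 10 µM final per compound | Schedule: 37 °C, 20 h exposure | Measured by: OD at 615 nm | Evaluation: Percent growth inhibition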
Of the large screens only hits and unclear results are named; the others gave an inactive call.

COC(=O)Nc1ccc(S(=O)(=O)Nc2cccc3ccccc23)cc1	none (no result: CYP2C9 act, CYP2C19 inhib, CYP2C9 inhib, CYP2C19 act, Ecoli tolC)
O=c1[nH]c(CSc2nnc(-c3cccnc3)n2C2CCCCC2)nc2ccccc12	CYP2C19 inhib 61.7 (no result: Ecoli tolC)
COc1ccc(NC(=O)c2ccco2)cc1NC(=O)c1cccc(OC(C)C)c1	CYP2C19 inhib 64
Cc1ccc(NC(=O)CCc2c(C)nc3ncnn3c2C)nc1	none
CCOC(=O)CSc1nnc(Cn2c(=O)sc3ccccc32)n1-c1ccccc1C	none (no result: CYP2C9 act, CYP2C19 inhib, CYP2C9 inhib, CYP2C19 act)
COc1ccccc1-n1cnnc1SC1CCOC1=O (stereo not given)	none
O=C(COC(=O)c1cccc(C(=O)OCC(=O)c2ccc(Br)cc2)n1)c1ccc(Br)cc1	none (no result: Ecoli tolC)
CCn1c(SCc2nc3ccccc3[nH]2)nnc1-c1ccccc1OC	CYP2C19 inhib 100, CYP2C9 inhib 70
O=C(CCNc1n[nH]c(=O)[nH]c1=O)N1CCOCC1	none
CCN(CCNC(=O)Cn1c(=O)sc2ccccc21)c1ccccc1	CYP2C19 inhib 68
CCCC1(CCC)NC(=O)N(CC(=O)Nc2cccc(OC)c2)C1=O	none
CC(C)(C)NC(=O)C1Cc2ccccc2CN1C(=O)Nc1cccc(Cl)c1 (stereo not given)	none (no result: Ecoli tolC)
CC(=O)C(Sc1nc(N2CCOCC2)nc(N2CCOCC2)n1)C(=O)Nc1ccccc1 (stereo not given)	CYP2C9 inhib 55
Cc1ccc(C2CN(C)C3(C(=O)Nc4ccccc43)C23COc2ccccc2C3=O)cc1 (stereo not given)	none (no result: Ecoli tolC)
O=C(O)c1cnn2c1NC(c1ccc(F)cc1)CC2C(F)(F)F (stereo not given)	none
O=C(COC(=O)C1COc2ccccc2O1)NC(=O)Nc1ccc2c(c1)OCCO2 (stereo not given)	CYP2C9 inhib 66.8
Cn1cccc1C(=O)NC(=O)COC(=O)c1ccc(O)cc1	CYP2C9 act 4.1 (no result: Ecoli tolC)
CCN(CC)C(=O)c1sc(NC(=O)c2ccoc2C)c(C(=O)OC)c1C	none
Cc1ccc(OCC(=O)NNC(=O)c2cc3ccccc3o2)cc1C	none (no result: Ecoli tolC)
COC(=O)c1cc(NC(=O)c2ccc(Cn3cc(Cl)cn3)o2)cc(C(=O)OC)c1	CYP2C19 inhib 77, CYP2C9 inhib 89
COC(=O)CSc1nc(-c2ccccc2)c2c(c1C#N)CCCC2	CYP2C19 inhib 97, CYP2C9 inhib 69 (no result: Ecoli tolC)
Cn1c(SCc2cccnc2)nnc1-c1c[nH]c2ccccc12	CYP2C19 inhib 83
O=C(C1CC1)N1CCc2cc(Br)cc(S(=O)(=O)N3CCOCC3)c21	CYP2C9 inhib 71.9
O=C1CC(C(=O)Nc2ccc(Br)cc2)C2(CCCC2)O1 (stereo not given)	CYP2C19 inhib 97.3, CYP2C9 inhib 60.8
CCc1ccccc1NS(=O)(=O)c1ccc(SC)cc1	CYP2C19 inhib 81, Ecoli tolC 73
NC(=O)C1(N2CCCCC2)CCN(Cc2ccccc2Cl)CC1	CYP2C19 inhib 80
Cn1cc(S(=O)(=O)Nc2cccc(F)c2)c(=O)n(C)c1=O	none (no result: Ecoli tolC)
COc1cccc(OC)c1C(=O)Nc1ccc2c(c1)OCCO2	none
Cc1onc(-c2ccccc2Cl)c1C(=O)N1CCCCC1C(=O)O (stereo not given)	none
O=C(CSc1ccccc1)Nc1ccc(S(=O)(=O)NCC2CCCO2)cc1 (stereo not given)	CYP2C9 inhib 90.9
Cc1cccc(-n2ncc3c(NCc4ccccc4)ncnc32)c1	none
O=C1CSC(c2cccnc2)N1c1ccc(F)cc1 (stereo not given)	none (no result: Ecoli tolC)
Cc1onc(-c2ccccc2)c1C(=O)Nc1ccc2c(C)cc(=O)oc2c1	none
Cc1ccc(S(=O)(=O)NC(=O)NCc2ccccn2)cc1	none
Cc1nc(NC(=O)CSc2nnnn2Cc2ccccc2)sc1C	CYP2C19 inhib 81, CYP2C9 inhib 51
C=CCn1c(=O)/c(=C2/SC(C)=C(C)N2CC)s/c1=C1/C(=O)N(CC)C(=S)N1c1ccccc1	none (no result: Ecoli tolC)
O=C(Nc1ccc(NC(=O)C2CC2)nc1)c1ccncc1	CYP2C9 inhib 55.6
O=C(c1cc2cc(Br)cc(Br)c2oc1=O)N1CCCc2ccccc21	none (no result: Ecoli tolC)
CCCc1nnc(NC(=O)Cn2c(=O)sc3ccccc32)s1	CYP2C19 inhib 64, CYP2C9 inhib 75
CCC(C)Nc1nc(SC(C(C)=O)C(C)=O)nc(N(C)C)n1 (stereo not given)	CYP2C19 inhib 52, CYP2C9 inhib 62
CCOc1ccccc1NC(=O)COn1nnc2ccccc21	CYP2C9 act 2.2, CYP2C19 inhib 91.6 (no result: Ecoli tolC)
CCOc1ccc(NC(=O)CSc2nc3cccnc3n2CC)cc1	none
CCOC(=O)c1ccc(COC(=O)CNC(=O)CNC(=O)c2ccc(OC)cc2)o1	none
O=C(NCc1ccccc1)c1ccc2c(c1)OCCO2	CYP2C19 inhib 85
COc1ccc(CC(C(=O)Nc2cc(C)ccc2C)/C(N)=N/O)cc1 (stereo not given)	none
O=C(Nc1nncs1)C1COc2ccccc2O1 (stereo not given)	none
CC(C)c1ccc(NC(=O)CSc2nc3c(c(=O)[nH]2)CCC3)cc1	CYP2C9 inhib 59.8
O=C(NCc1ccccc1)c1ccc(S(=O)(=O)C(F)F)cc1	CYP2C19 inhib 68 (no result: Ecoli tolC)
c1ccc(CNc2ncnc3c2cnn3-c2ccccc2)cc1	CYP2C9 inhib 54
CCCS(=O)(=O)N1CCC(C(=O)NC2CCCC(C)C2C)CC1 (stereo not given)	none
COc1ccc(OCc2ccc(C(=O)NN)cc2)cc1	CYP2C19 inhib 92, CYP2C9 inhib 69 (no result: Ecoli tolC)
CCSCc1nnc(SCC(=O)Nc2nc3ccccc3s2)n1C	CYP2C9 inhib 63
CCc1nnc(NC(=O)CSc2ncnc3c2oc2ccccc23)s1	CYP2C9 inhib 77
CCOC(=O)c1c(C2COc3ccccc3O2)csc1N (stereo not given)	CYP2C19 inhib 91, CYP2C9 inhib 80
Cc1cc(C)nc(SCNC(=O)c2ccc(Cl)cc2)n1	CYP2C19 inhib 91 (no result: Ecoli tolC)
Cc1ccc(-c2cnc(NC(=O)c3cccc(Br)c3)s2)c(C)c1	none (no result: Ecoli tolC)
CCc1nnc(NC(=O)C2CCCN2S(=O)(=O)c2ccc(C)cc2)s1 (stereo not given)	CYP2C9 inhib 64.7
Oc1ccc(Nc2nc(-c3ccc4ccccc4c3)cs2)cc1	none (no result: Ecoli tolC)
N#CC1=C(SCC(=O)Nc2nccs2)NC(=O)CC1c1ccccc1 (stereo not given)	CYP2C19 inhib 58, CYP2C9 inhib 87 (no result: Ecoli tolC)
CN(C1CCS(=O)(=O)C1)S(=O)(=O)c1cccc2nsnc12 (stereo not given)	none
Cc1ccc(CCNC(=O)CCNS(=O)(=O)c2ccc3c(c2)oc(=O)n3C)cc1	CYP2C19 inhib 58.4
CCOC(=O)CC(=O)CSCC(=O)Nc1ccc(C)cc1	CYP2C19 inhib 53.7
COc1ccc(N2CCN(Cc3nc4c(c(=O)[nH]c(=O)n4C)n3Cc3cccc(Cl)c3)CC2)cc1	none (no result: CYP2C9 act, CYP2C19 inhib, E coli WT exp, CYP2C9 inhib, CYP2C19 act)
O=C(Nc1ccc2c(c1)OCO2)c1ccc(S(=O)(=O)NCC2CCCO2)cc1 (stereo not given)	none
N#Cc1c(N2CCN(C(=O)c3ccco3)CC2)nc(-c2ccccc2)c2c1CCCC2	CYP2C19 inhib 88, CYP2C9 inhib 86
COc1ccc(S(=O)(=O)Nc2nncs2)cc1	none (no result: CYP2C9 act, CYP2C19 inhib, CYP2C9 inhib, CYP2C19 act)
C=CCn1c(O)c(C2=c3ccccc3=NC2=O)sc1=Nc1ccc(O)cc1	Ecoli tolC 100 (no result: CYP2C9 act, CYP2C19 inhib, E coli WT exp, CYP2C9 inhib, CYP2C19 act)
CCN1C(=O)N(c2ccc(Cl)cc2)C(C)=CC1(C)C	none (no result: Ecoli tolC)
